# Screening results (PubChem BioAssay)
# A selection: hits, their analogues and other compounds. The true share with any hit is near 4%.
# SIRT5 block: inhibitors of human sirtuin-5 desuccinylase | Q9NXA8 | Purified SirT5, succinyl-peptide AMC, trypsin-coupled fluorescence | inhibition, % at 15 µM | 1.1% of 330,000 active | AID 652115; in the data active means inhibition above about 15%; inconclusive means no clear call, values can overlap the other calls
# Target sequence (Q9NXA8 whole entry, looked up): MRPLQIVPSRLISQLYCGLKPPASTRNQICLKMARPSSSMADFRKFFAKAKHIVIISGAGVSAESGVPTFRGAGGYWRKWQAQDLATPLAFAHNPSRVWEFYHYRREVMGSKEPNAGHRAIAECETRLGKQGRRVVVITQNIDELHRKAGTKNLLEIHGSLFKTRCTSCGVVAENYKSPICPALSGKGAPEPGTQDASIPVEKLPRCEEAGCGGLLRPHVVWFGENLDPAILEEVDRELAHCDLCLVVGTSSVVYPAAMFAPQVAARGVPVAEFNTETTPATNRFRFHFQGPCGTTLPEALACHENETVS
# E-sel inducer: induces E-selectin expression in human endothelial cells; P16581; HUVEC E-selectin immunofluorescence imaging; normalized: neutral wells 0, TNF-alpha wells 100; activation, % at 7.58 µM; 0.37% of 260,000 active; AID 686992;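 active means mean E-selectin-positive cell signal at least 10% of the positive control, reached in at least 60% of replicates, without over 20% cell loss; inconclusive means no rule given, readout overlaps actives, possibly toxicity-flagged; inactive means the rest, including those meeting only one limit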
#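 System: HUVEC, human umbilical vein endothelial cells; quantity: 3,000 cells/well; buffer or medium: EGM-2 medium, gelatin-coated wells; dosing: single-point compound dose; detection: immunofluorescence imaging; evaluation: % PE-positive cells; benchmarks: TNF-alpha, DMSO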
# FGF22 binding: shifts melting point of recombinant human FGF22; recombinant FGF22 thermal shift, SYPRO orange fluorescence; percent of sucrose octasulfate shift, DMSO zero; AID 651658; 1.5% of 340,000 active; Q9HCT0; activity (Tm shift, normalised), % at 9.99 µM;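 active means mean Tm shift, scaled 0 neutral to 100 positive control, at about 1.3% or above, every replicate too, limit read from the data; inconclusive means no clear call, values can overlap the other calls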
# Target sequence (Q9HCT0 whole entry, looked up): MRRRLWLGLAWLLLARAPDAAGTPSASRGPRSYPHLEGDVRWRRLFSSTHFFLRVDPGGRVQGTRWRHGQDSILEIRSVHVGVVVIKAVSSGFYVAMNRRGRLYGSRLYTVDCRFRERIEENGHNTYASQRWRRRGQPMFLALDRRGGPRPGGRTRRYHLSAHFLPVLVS
# C2C12 statin: suppression of simvastatin myotoxicity | rescue of ATP level, % at 7.49 µM | 0.78% of 330,000 active | C2C12 myotubes + simvastatin, ATP luminescence, 48 h; scaled: DMSO 0, geranylgeraniol control 100;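 active means mean ATP rescue above about 67%, or every replicate alone reaching that limit, limit read from the data, passing the limit was not always enough; inconclusive means no clear call, values can overlap the other calls; inactive means mean under the limit and some replicate under it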;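 further: myotubes were challenged with 10 µM simvastatin during compound exposure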
# FN deposition inh: fibronectin deposition inhibition | AID 743247 | AH1F fibroblasts, Alexa488-fibronectin deposition fluorescence, overnight | inhibition, % at 12.6 µM | 0.086% of 350,000 active;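 active means mean inhibition across replicates of 30% or more, regardless of how many single replicates reach that level; inconclusive means mean under 30% yet at least half of replicates reach 30%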;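 further: positive control wells lacked labelled fibronectin entirely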
#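 Material – AH1F fibroblast monolayer, labelled fibronectin deposition · Reagent – labelled fibronectin 24 nM · Timing – 1 h adhesion, overnight exposure · Measured by – fluorescence at 485 nm excitation, 525 nm emission · Read-out – inhibition of fibronectin deposition signal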
# rRNA inh HTS: selective bacterial rRNA inhibition in E. coli; GFP signal change (wild-type ribosome), % (test concentration not listed); 1.6% of 350,000 active; E. coli WT GFP vs humanized-ribosome RFP mutants, fluorescence, 24 h; active compounds read low; DMSO median 0, no signal -100;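 active means significant combined selectivity score with lowered wild-type GFP, culture density cut under 30%, mutant RFP and density less affected; inactive means any of these conditions unmet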
# AID977621: wild-type E. coli growth inhibition versus H69 humanized strain – H69 mutant RFP, wild-type GFP, cherry-pick, dose response; shares compounds with rRNA inh HTS; fluorescence, 24 h; activity change, negative = inhibition at 50 µM; 1,900 tested, under 10 active;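 active means Wild-type ribosome reporter drop at least double the humanized mutant ribosome reporter drop, growth loss under a set limit; inconclusive means no clear call, values can overlap the other calls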;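 further: wild-type GFP and H69 mutant RFP strains grown together 50/50 in each well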
# AID977628: growth of wild-type and h24-humanized E. coli strains – h24 mutant RFP vs wild-type GFP, cherry-pick, dose response | shares compounds with rRNA inh HTS | E. coli WT GFP strain growth, fluorescence, 24 h | 1,900 tested, under 10 active | activity change, negative = inhibition at 50 µM;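 active means compound lowering the normal-ribosome reporter at least twice as much as the humanized-ribosome reporter, growth loss under a set limit; inconclusive means no clear call, values can overlap the other calls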;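 further: wild-type GFP and h24 humanized RFP strains co-cultured 1 to 1 per well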
# Active calls of the source: *; u = inconclusive; x = no result given.
SMILES,SIRT5 block,E-sel inducer,FGF22 binding,C2C12 statin,FN deposition inh,rRNA inh HTS,AID977621,AID977628
O=C(Cc1ccncc1)NCC[C@@H]1CC[C@@H](NC(=O)C2CCOCC2)[C@H](CO)O1,-5,0,0,5,-23,3,x,x
Cc1cc(C(N)=O)nn1-c1c(Cl)cc(Cl)cc1Cl,1,3,0,-1,0,-31*,-3.5,x
O=C(NCc1ccc2c(c1)OCO2)C1CCC(=O)N1C1CCCCC1 (stereo not given),-4,0,0,x,-5,-23*,-1.6,u
CCCNC(=O)N1CC2(CCN(C(C)=O)CC2)c2c(n(C)c3cc(OC)ccc23)[C@@H]1CO,-7,0,0,x,x,3,x,x
O=C(Nc1cccc(Cl)c1)N1C[C@H]2[C@@H](c3ccccc31)[C@@H](CO)N2C(=O)c1ccncc1,2,0,0,11,x,-23*,x,u
CCc1nnc(NS(=O)(=O)c2ccc(NC(=O)c3cccc(Cl)c3)cc2)s1,x,5,0,4,-2,-17*,u,u
C[C@@H]1CN([C@@H](C)CO)S(=O)(=O)c2ccc(-c3ccncc3)cc2O[C@@H]1CN(C)C(=O)CN(C)C,-2,-5,0,7,-9,7,x,x
Cn1cc(CN(CCO)Cc2cccs2)c(-c2cccc(Cl)c2)n1,-4,x,0,x,1,-31*,5.9,-12
Cc1c(C(=O)C(=O)NCCC2=CCCCC2)c2ccccc2n1C,x,x,0,x,-5,-22,x,x
CC(OC(=O)CCc1nc2ccccc2c(=O)[nH]1)C(=O)c1ccc(Br)cc1 (stereo not given),-6,x,0,x,5,-24*,x,u
C[C@@H]1CN([C@H](C)CO)C(=O)c2ccccc2-c2ccccc2CO[C@H]1CN(C)C(=O)c1ccncc1,x,0,0,x,-3,0,x,x
CC(=O)NS(=O)(=O)c1ccc(NC(=O)COc2ccc(C(=O)c3ccccc3)cc2)cc1,-1,x,1,x,-1,-27*,u,x
CC(C)(C)c1ccc2c(c1)C(c1ccc3c(c1)OCO3)CC(=O)O2 (stereo not given),4,5,0,1,-1,-25*,-3.7,x
C[C@H](CO)N1C[C@H](C)[C@@H](CN(C)Cc2ccc(C(=O)O)cc2)Oc2ccc(NS(=O)(=O)c3ccc(F)cc3)cc2C1=O,-2,7,0,x,2,3,x,x
CC(C)c1ccc(-c2nc3ccccc3s2)cc1,0,x,0,x,3,-16*,-3.1,-4.9
Cc1cccc(N2Cc3ccc(Br)cc3C2)c1,-4,x,0,x,-3,-21*,-10,-3.8
O=C(Nc1cccc2ccccc12)c1ccc([N+](=O)[O-])o1,-1,u,0,u,10,-19*,u,x
COc1ccc(-c2[nH]ncc2CN2CCC(C(=O)N3CCOCC3)CC2)c(F)c1,0,0,0,4,-3,14,x,x
COc1ccc(-c2noc(=O)n2Cc2ccccc2Cl)cc1,-6,x,0,-7,-2,-15*,x,0.49
Cc1cccc(OCCN2C(=O)C(=O)c3cc(C)ccc32)c1,2,x,0,-8,-3,-45,x,x
O=C(C[C@@H]1CC[C@H]2[C@@H](COC[C@H](O)CN2C(=O)C2CC2)O1)NCc1ccncc1,-4,0,x,-10,-2,-1,x,x
COc1cc2c(c(OC)c1OC)C(c1ccc3c(c1)OCO3)CC(=O)O2 (stereo not given),-5,-7,0,7,13,-20*,-20,-8.5
C[C@@H]1CN([C@@H](C)CO)C(=O)CCCn2nncc2CO[C@H]1CN(C)C(=O)Nc1cccc(C(F)(F)F)c1,-2,0,0,12,10,-17*,x,u
CSc1ncccc1C(=O)OC(C)C(=O)Nc1ccc2c(c1)OCCO2 (stereo not given),x,0,0,-3,8,x,x,x
CN(C)c1cccc2c1c(NC(=O)Nc1ccc(Cl)cc1Cl)nn2C,1,0,0,-21,-4,6,x,x
SMILES,SIRT5 block,E-sel inducer,FGF22 binding,C2C12 statin,FN deposition inh,rRNA inh HTS,AID977621,AID977628
O=S(=O)(Nc1ccccc1N1CCCCC1)c1cccs1,-2,0,0,x,1,-33*,-4.5,-8.4
CCOC(=O)C1(CCCc2ccccc2)CCN(C(=O)CCn2cncn2)CC1,-2,0,0,x,6,-20*,-4.1,-11
O=C(C1Cc2ccccc2CN1C(=O)c1ccccc1)N1CCN(c2ccccc2)CC1 (stereo not given),1,x,0,7,-1,-22*,-4,-10
O=C(c1cccc([N+](=O)[O-])c1)N1CCc2ccccc21,0,x,0,-1,-2,8,x,x
C[C@@H]1CCCCO[C@H](CN(C)C)[C@H](C)CN([C@@H](C)CO)C(=O)c2cc(NC(=O)Nc3cccc4ccccc34)ccc2O1,-2,0,0,17,x,-36*,-3.2,0.029
O=C(Nc1ccccc1F)N1C[C@@H]2[C@H](c3ccccc31)[C@@H](CO)N2C(=O)Cc1ccccc1,4,1,0,12,x,-44*,x,u
CC(=O)Nc1cccc(NC(=O)c2c(-c3c(Cl)cccc3Cl)noc2C)c1,-3,x,0,-5,x,-17*,-0.74,-2
O=C(NCCc1ccc(O)cc1)c1[nH]c(C(F)(F)F)nc1-c1ccccc1,-2,3,0,3,1,-23*,-2.2,u
CC(C)NC(=O)Nc1ccc2c(c1)C(=O)N([C@@H](C)CO)C[C@H](C)[C@H](CN(C)S(=O)(=O)c1cn(C)cn1)OCCCC[C@@H](C)O2,-4,x,0,x,-3,7,x,x
O=C(O)c1cc2c(o1)CCC/C2=N\O,-2,x,0,-10,x,22,x,x
Cc1cccc(-c2noc(CCC(=O)NCc3ccco3)n2)c1,-1,x,0,13,x,x,x,x
C[C@H]1CN([C@@H](C)CO)C(=O)c2cccc(NC(=O)C3CCCCC3)c2O[C@@H]1CN(C)Cc1ccc(C(=O)O)cc1,-3,3,0,1,x,2,x,x
Cc1ccc(C2=C(CC(=O)O)C(=O)CC2)cc1,x,x,x,x,5,x,x,x
CCc1cc(C(=O)N2CCCC(C(=O)c3cccc4ccccc34)C2)n(C)n1 (stereo not given),1,4,0,x,-6,-26*,-6.8,x
C[C@@H]1CN([C@@H](C)CO)C(=O)c2cccc(NC(=O)c3ccc(-c4nccs4)cc3)c2O[C@H]1CN(C)Cc1ccc(C(F)(F)F)cc1,x,-2,x,3,x,-5,x,x
CO[C@@H]1CN(C)C(=O)c2cc(NS(=O)(=O)c3ccc(Cl)cc3)ccc2OC[C@H](C)NC[C@H]1C,-4,0,0,-4,19,-1,x,x
